≈ marks a conversion by molar mass, not a printed value.
Legend:
Escherichia coli [1] = assay: In vitro antibacterial activity against gram negative Escherichia coli Vogel.; type: functional
Klebsiella pneumoniae [2] = assay: In vitro antibacterial activity against gram negative Klebsiella pneumoniae MGH-2.; type: functional
Streptococcus pneumoniae [3] = assay: In vivo potency against acute systemic infection in mouse caused by Streptococcus pneumoniae SV-1 on subcutaneous injection.; type: functional; conditions: sc, read-out: PD50
Outline: (§1)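 Acute systemic mouse infection. A single subcutaneous dose was injected at the time of challenge. Potency is reported as the median protective dose (PD50, mg/kg), determined by earlier published methods.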

Providencia rettgeri = assay: In vitro antibacterial activity against gram negative Providencia rettgeri M-1771.; type: functional
Streptococcus pyogenes = assay: In vitro antibacterial activity against gram positive Streptococcus pyogenes C-203.; type: functional
[4] = Solubility (at pH 4); type: physicochemical; conditions: buffer, read-out: S
Outline: (§2)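 Solubility was measured either from HPLC peak areas at equilibrium or by a conventional weight-per-volume method. All solutions were held for 24 h before measurement.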

Enterobacter cloacae [5] = assay: In vitro antibacterial activity against gram negative Enterobacter cloacae MA 2646; type: functional
Escherichia coli [6] = assay: In vivo potency against acute systemic infection in mouse caused by Escherichia coli vogel on subcutaneous injection.; type: functional; conditions: sc, read-out: PD50; outline: as §1
Mus musculus [7] = assay: In vivo potency against acute systemic infection in mouse caused by Streptococcus pyogenes C-203 on subcutaneous injection; type: functional; conditions: sc, read-out: PD50; outline: as §1
Escherichia coli [8] = assay: In vivo potency against acute systemic infection in mouse caused by Escherichia coli Vogel on oral administration by gavage.; type: functional; conditions: read-out: PD50
Outline: (§3)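 Acute systemic mouse infection. A single oral dose was given by gavage at the time of challenge. Potency is reported as the median protective dose (PD50, mg/kg), determined by earlier published methods.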

Enterococcus faecalis = assay: In vitro antibacterial activity against gram positive Enterococcus faecalis MGH-2.; type: functional
[9] = molecular target: DNA gyrase (Escherichia coli) (UniProt P0AES6+P0AES4); assay: In vitro concentration inhibiting DNA gyrase induced cleavage in Escherichia coli H560.; type: functional
Outline: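 DNA gyrase test run as described in earlier work. The value is the drug concentration (µg/mL) needed to cause DNA cleavage.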

[10] = Solubility (in 0.1 N HCl); type: physicochemical; conditions: read-out: S; outline: as §2
[11] = Aqueous solubility; type: physicochemical; conditions: water (aqueous); read-out: S; outline: as §2
Staphylococcus aureus [12] = assay: In vitro antibacterial activity against gram positive Staphylococcus aureus H-228.; type: functional
[13] = Solubility (at pH 7.4); type: physicochemical; conditions: buffer; outline: as §2
Mus musculus [14] = assay: In vivo potency against acute systemic infection in mouse caused by Streptococcus pyogenes C-203 on oral administration by gavage; type: functional; conditions: read-out: PD50; outline: as §3
Pseudomonas aeruginosa [15] = assay: In vitro antibacterial activity against gram negative Pseudomonas aeruginosa UI-18.; type: functional
Streptococcus pneumoniae [16] = assay: In vitro antibacterial activity against gram positive Streptococcus pneumoniae SV-1.; type: functional
Staphylococcus aureus [17] = assay: In vitro antibacterial activity against gram positive Staphylococcus aureus UC76.; type: functional
Streptococcus pneumoniae [18] = assay: In vivo potency against acute systemic infection in mouse caused by Streptococcus pneumoniae SV-1 on oral administration by gavage.; type: functional; conditions: read-out: PD50; outline: as §3
Escherichia coli [19] = assay: In vitro antibacterial activity against gram negative Escherichia coli vogel; type: functional
Mus musculus [20] = assay: In vivo potency against acute systemic infection in mouse caused by Escherichia coli vogel on oral administration by gavage; type: functional; conditions: read-out: PD50; outline: as §3
Mus musculus [21] = assay: In vivo potency against acute systemic infection in mouse caused by Escherichia coli vogel on subcutaneous injection; type: functional; conditions: sc, read-out: PD50; outline: as §1
Pseudomonas aeruginosa [22] = assay: In vitro antibacterial activity against gram negative Pseudomonas aeruginosa. UI-18; type: functional
Klebsiella pneumoniae [23] = assay: In vitro antibacterial activity against gram negative Klebsiella pneumoniae. MGH-2; type: functional
Enterobacter cloacae [24] = assay: In vitro antibacterial activity against gram negative Enterobacter cloacae MA 2646.; type: functional
Mus musculus [25] = assay: In vivo potency against acute systemic infection in mouse caused by Streptococcus pneumoniae SV-1 on oral administration by gavage; type: functional; conditions: read-out: PD50; outline: as §3
Mus musculus [26] = assay: In vivo potency against acute systemic infection in mouse caused by Streptococcus pneumoniae SV-1 on subcutaneous injection; type: functional; conditions: sc, read-out: PD50; outline: as §1
Mus musculus [27] = assay: In vivo potency against acute systemic infection in mouse caused by Pseudomonas aeruginosa UI-18 on oral administration by gavage.; type: functional; conditions: read-out: PD50; outline: as §3
Mus musculus [28] = assay: In vivo potency against acute systemic infection in mouse caused by Pseudomonas aeruginosa. UI-18. on subcutaneous injection.; type: functional; conditions: sc, read-out: PD50; outline: as §1
Mus musculus [29] = assay: In vivo potency against acute systemic infection in mouse caused by Escherichia coli Vogel on subcutaneous injection; type: functional; conditions: sc, read-out: PD50; outline: as §1
[30] = system: DNA gyrase (Escherichia coli); assay: In vitro concentration inhibiting DNA gyrase induced cleavage in Escherichia coli H560
Mus musculus [31] = assay: In vivo potency against acute systemic infection in mouse caused by Escherichia coli Vogel on oral administration by gavage; type: functional; conditions: read-out: PD50; outline: as §3

SMILES | MIC (Escherichia coli [1]) [µg/mL] | ED50 (Streptococcus pneumoniae [3]) [mg/kg] | MIC (Providencia rettgeri) [µg/mL] | MIC (Streptococcus pyogenes) [µg/mL] | solubility [4] [µg/mL] | ED50 (Escherichia coli [6]) [mg/kg] | ED50 (Mus musculus [7]) [mg/kg] | ED50 (Escherichia coli [8]) [mg/kg] | MIC (Enterococcus faecalis) [µg/mL] | solubility [10] [µg/mL] | solubility [11] [µg/mL] | MIC (Staphylococcus aureus [12]) [µg/mL] | solubility ([13]; read-out: S) [µg/mL] | ED50 (Mus musculus [14]) [mg/kg] | MIC (Pseudomonas aeruginosa [15]) [µg/mL] | MIC (Streptococcus pneumoniae [16]) [µg/mL] | MIC (Staphylococcus aureus [17]) [µg/mL] | MIC (Klebsiella pneumoniae [23]) [µg/mL] | MIC (Enterobacter cloacae [24]) [µg/mL] | ED50 (Mus musculus [25]) [mg/kg] | also measured
Cl.Nc1c(F)c(N2CC[C@@H](N)C2)c(F)c2c1c(=O)c(C(=O)O)cn2C1CC1.O | 0.013 | 3.5 | 0.05 | 0.025 | 2600 | 0.3 | 7.5 | 1.7 | 0.05 | 200 | 2800 | 0.025 | 40 | 12 | 0.02 | 0.003 | 0.006 |  |  |  | MIC (Klebsiella pneumoniae [2]): 0.025 µg/mL; MIC (Enterobacter cloacae [5]): 0.013 µg/mL; Cleavage [9]: 0.1 µg/mL; ED50 (Streptococcus pneumoniae [18]): 15 mg/kg
CC(C)[C@H](N)C(=O)NC1CCN(c2nc3c(cc2F)c(=O)c(C(=O)O)cn3C2CC2)C1.Cl.O (stereo partly specified) |  |  | 1.6 | 1.6 | > 200000 |  | 27 |  | 1.6 | > 200000 | > 200000 | 1.6 | 80 | 76 |  | 1.6 | 0.4 | 1.6 | 0.4 |  | MIC (Escherichia coli [19]): 0.4 µg/mL; ED50 (Mus musculus [20]): 3 mg/kg; ED50 (Mus musculus [21]): 0.6 mg/kg; MIC (Pseudomonas aeruginosa [22]): 3.1 µg/mL
C[C@@H]1CN(c2c(F)c(N)c3c(=O)c(C(=O)O)cn(C4CC4)c3c2F)C[C@H](C)N1 [SPARFLOXACIN] | 0.025 (≈ 0.0637 µM) |  | 0.2 (≈ 0.51 µM) | 0.1 (≈ 0.255 µM) | 30 (≈ 76.5 µM) | 0.2 | 17 | 1 | 0.1 (≈ 0.255 µM) | 400 (≈ 1020 µM) | 90 (≈ 229 µM) | 0.05 (≈ 0.127 µM) | 10 (≈ 25.5 µM) | 17 | 0.8 (≈ 2.04 µM) | 0.05 (≈ 0.127 µM) | 0.025 (≈ 0.0637 µM) |  | 0.025 (≈ 0.0637 µM) | 14 | MIC (Klebsiella pneumoniae [2]): 0.05 µg/mL (≈ 0.127 µM); ED50 (Mus musculus [26]): 13 mg/kg; ED50 (Mus musculus [27]): 14 mg/kg; ED50 (Mus musculus [28]): 7 mg/kg; Cleavage [9]: 2.5 µg/mL
Cl.NCCCC[C@H](N)C(=O)NC1CCN(c2nc3c(cc2F)c(=O)c(C(=O)O)cn3C2CC2)C1.O (stereo partly specified) | 12.5 |  | 25 | > 25 | > 600000 |  |  |  | > 25 | > 200000 | > 300000 | 25 |  |  |  | > 25 | 6.3 | 25 | 12.5 | 71 | ED50 (Mus musculus [26]): 70 mg/kg; MIC (Pseudomonas aeruginosa [22]): > 25 µg/mL; solubility [13]: 70 µg/mL
Cl.N[C@H]1CCN(c2c(F)cc3c(=O)c(C(=O)O)cn(C4CC4)c3c2F)C1.O | 0.006 | 7 | 0.006 | 0.013 |  |  |  |  | 0.025 |  | 17000 | 0.013 |  |  | 0.025 | 0.013 | 0.003 | 0.003 | 0.013 | 15 | ED50 (Mus musculus [29]): 0.2 mg/kg; Cleavage [30]: 0.1 µg/mL; ED50 (Mus musculus [31]): 1 mg/kg
Cl.N[C@@H](Cc1ccccc1)C(=O)NC1CCN(c2nc3c(cc2F)c(=O)c(C(=O)O)cn3C2CC2)C1.O (stereo partly specified) | 0.8 | 37 | 6.3 | 1.6 | > 100000 | 0.4 |  | 2 | 0.8 | 80000 | > 200000 | 3.1 | 60 |  | 6.3 | 0.8 | 0.4 |  | 0.4 | 65 | MIC (Klebsiella pneumoniae [2]): 3.1 µg/mL
NC1CCN(c2nc3c(cc2F)c(=O)c(C(=O)O)cn3C2CC2)C1 (stereo unspecified) | 0.013 (≈ 0.0391 µM) | 33 | 0.05 (≈ 0.15 µM) | 0.2 (≈ 0.602 µM) |  | 0.6 | 14 | 2 | 0.2 (≈ 0.602 µM) |  |  | 0.2 (≈ 0.602 µM) |  | 32 | 0.05 (≈ 0.15 µM) | 0.2 (≈ 0.602 µM) | 0.013 (≈ 0.0391 µM) | 0.025 (≈ 0.0752 µM) | 0.025 (≈ 0.0752 µM) |  | Cleavage [30]: 1 µg/mL; ED50 (Mus musculus [27]): 7 mg/kg; ED50 (Mus musculus [28]): 3 mg/kg; ED50 (Streptococcus pneumoniae [18]): 58 mg/kg

From ChEMBL document CHEMBL1126036, “Quinolone antibacterial agents. Synthesis and structure-activity relationships of a series of amino acid prodrugs of racemic and chiral 7-(3-amino-1-pyrrolidinyl)quinolones. Highly soluble quinolone prodrugs with in vivo pseudomonas activity” (J Med Chem, 1992)
